Test results reported in PMC2802674 (Carcinogenesis, 2009).
Values belong to the compound of their own block, whether it stands above or below them.

What was measured:
Nrf2 = details: in vivo in mice; cited from earlier work
[1] = test system: mouse L5178Y lymphoma cells; details: with and without exogenous metabolic activation; cited from earlier work
[2] = test system: AA8 CHO cells (NER proficient) and UV5 cells (NER deficient); experiment: aprt mutant fraction in AA8 and UV5 CHO cells, 8-azaadenine selection; assay type: cell-based, Chinese hamster; details: absence of human liver S9, 100 μM–1 mM
Outline: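 AA8 (NER-proficient) and UV5 (NER-deficient, XPD/ERCC2 defect) CHO cells, neither expressing significant phase I or phase II enzymes, were exposed without human liver S9. Doses were parent alkylanilines at 50 μM–1 mM, or N-hydroxy and aminophenol metabolites at 5–500 μM. Mutant fraction at the heterozygous aprt locus was determined by 8-azaadenine selection.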

human liver microsomes = details: unpublished results; cited from earlier work
ct-DNA = experiment: Effect of Phase II conjugation activity on DNA adduct formation in vitro; assay type: biochemical; details: human liver S9, 1 μM [14C]amine, 6 h at 37°C, NAT cofactors
[3] = test system: CHO cells that are NER deficient (or proficient) and express mouse P4501A2 plus human aryl sulfotransferase or NAT genes; assay type: cell-based, Chinese hamster; details: two cell lines both deficient in NER, one expressing CYP1A2 and NAT2, 100 μM –1 mM
Outline: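 These are engineered CHO lines, heterozygous at aprt. UV5 (NER-deficient, XPD/ERCC2 defect) transfected with mouse CYP1A2, then human NAT2 or aryl sulfotransferase; NER-proficient counterparts were included. Parent alkylanilines were dosed at 50 μM–1 mM, and N-hydroxy or aminophenol metabolites at 5–500 μM. Mutant fraction was determined by 8-azaadenine selection.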

hepatic DNA = details: rats given 0.5 mmol/kg, 24 h, HPLC/MS/MS; cited from earlier work
rat liver microsomes = details: unpublished results; cited from earlier work
tissue DNA = details: C57/BL6 mice, dose ∼1 μmol/kg, accelerator mass spectrometry; cited from earlier work
rat hepatocytes = details: cited from earlier work
E.coli K12 = details: host-mediated assay after feeding to mice; cited from earlier work
bladder cancer [4] = details: population-based study, Los Angeles county; cited from earlier work
Drosophila melanogaster = details: feeding or injecting; cited from earlier work
[5] = test system: AA8 CHO cells (NER proficient) and UV5 cells (NER deficient); assay type: cell-based, Chinese hamster; details: for cytotoxicity: AA8 and UV5 cells, absence of human liver S9, 100 μM–1 mM; for influence of NER status on cytotoxicity: UV5 (NER deficient) versus AA8 (NER proficient), absence of human liver S9
Outline: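 AA8 (NER-proficient) and UV5 (NER-deficient; induced XPD/ERCC2 defect) CHO lines, neither expressing significant phase I or II enzymes, exposed to parent alkylanilines at 50 μM–1 mM without human liver S9. Viability was scored by trypan blue exclusion 24 h after treatment.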

[6] = test system: Chinese hamster ovary (CHO) cells; details: with and without exogenous metabolic activation; cited from earlier work
bone marrow of male mice = details: oral doses of up to 375 mg/kg/day; cited from earlier work
[7] = test system: recombinant human P450s (1A1, 1A2, 1B1, 2A6 and 2E1); details: five recombinant human P450s tested; unpublished results; cited from earlier work
[8] = test system: CHO cells that are NER deficient (or proficient) and express mouse P4501A2 plus human aryl sulfotransferase or NAT genes; assay type: cell-based, Chinese hamster; details: for contribution of aryl sulfotransferase relative to NAT2: NER-deficient cells expressing CYP1A2 and either phase II enzyme; for potency in inducing both responses (cytotoxicity and mutagenicity), influence of NER status: cell lines expressing CYP1A2 and NAT2; for cytotoxicity: two cell lines both deficient in NER, one expressing CYP1A2 and NAT2, 100 μM –1 mM
Outline: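 CHO lines derived from AA8 via UV5 (NER-deficient through an induced XPD/ERCC2 defect). UV5P3 carries mouse CYP1A2 cDNA and was further transfected with human aryl sulfotransferase (HAST1) or NAT2; NER-proficient counterparts were also used. Exposure to parent alkylanilines at 50 μM–1 mM, or to N-hydroxy or aminophenol metabolites at 5–500 μM. Viability was scored by trypan blue exclusion 24 h after treatment.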

Salmonella typhimurium = details: multiple bacterial strains, presence or absence of exogenous activating systems; cited from earlier work
humans = details: ref International Agency for Cancer; cited from earlier work
male and female rats = details: dose-dependent; cited from earlier work
[9] = test system: human lymphoblastoid TK6 cells; details: cited from earlier work; for cell death: TK6 cells; for viability: TK6 cells exposed to millimolar concentrations
Escherichia coli = details: cited from earlier work
[10] = test system: 12-O-tetradecanoyl phorbol 13-acetate responsive element and nuclear factor-kappaB-binding activity; details: in an ROS-dependent fashion; cited from earlier work
[11] = test system: S9 from human, rat, dog and mouse liver; details: cited from earlier work
Calf thymus DNA = experiment: Formation of DNA adducts by [14C]alkylanilines in vitro with human hepatic S9; assay type: biochemical; details: human S9, 25–1000 nM alkylaniline (Figure 3)
Outline: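 Calf thymus DNA (1 mg/ml) was incubated with human hepatic S9 (2 mg/ml) in 50 mM Tris pH 7.4 with NADPH regeneration (1.3 mM NADP+, 3.3 mM glucose-6-phosphate, 3.3 mM MgCl2, 0.1 U G6P dehydrogenase) and [14C]alkylaniline at 25, 100 or 1000 nM. Purified DNA-bound radiolabel was measured by accelerator mass spectrometry, as adducts per 10^8 nucleotides (±SD; N = 4).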

[12] = test system: HPRT gene of human lymphoblastoid TK6 cells; details: cited from earlier work
mice = details: oral administration, hydrochloride salt, ref International Agency for Cancer; cited from earlier work
rats = details: oral administration, hydrochloride salt, ref International Agency for Cancer; cited from earlier work
bladder cancer [13] = details: occupationally exposed workers; cited from earlier work
[14] = rats, urine; cited from earlier work

SMILES: CC(=O)Nc1ccc(O)cc1 [acetaminophen]
- Nrf2 nuclear translocation (Nrf2): can initiate nuclear translocation of Nrf2

SMILES: Cc1cccc(C)c1N [2,6-DMA, 2,6-dimethylaniline]
- mutation induction [1]: induced mutations
- mutagenicity [2]: not mutagenic
- conversion to the corresponding hydroxylamine (human liver microsomes): readily apparent
- decrease of DNA adduct level by promotion of NAT activity (ct-DNA): 78%
- mutagenicity [3]: mutagenic only in cells expressing the metabolizing enzymes
- hepatic DNA adducts (hepatic DNA): < 3.2 adducts per 10^8 normal bases
- conversion to the corresponding hydroxylamine (rat liver microsomes): undetectable activity
- labeling of tissue DNA (tissue DNA): detectable labeling of DNA
- unscheduled DNA synthesis (rat hepatocytes): did not induce unscheduled DNA synthesis
- genotoxic effect (E.coli K12): No genotoxic effect
- association with bladder cancer risk (bladder cancer [4]): independently associated with risk for development of bladder cancer
- sex-linked recessive lethal effect (Drosophila melanogaster): nor was feeding or injecting it effective
- cytotoxicity [5]: cytotoxic
- influence of NER status on cytotoxicity [5]: enhanced by NER deficiency
- genotoxic effects induced [6]: sister chromatid exchange and chromosomal aberrations
- micronuclei (bone marrow of male mice): No increase of micronuclei
- N-hydroxylation activity [7]: only 2A6 exhibited N-hydroxylation activity
- contribution of aryl sulfotransferase relative to NAT2 [8]: more effective in potentiating cytotoxicity but not mutagenicity
- potency in inducing both responses (cytotoxicity and mutagenicity), influence of NER status [8]: greatly enhanced in the NER-deficient cells
- cytotoxicity [8]: cytotoxic
- mutagenicity (Salmonella typhimurium): neither mutagenic
- carcinogenicity category (humans): Group 2B
- tumour induction (male and female rats): inducing carcinomas and papillary adenomas of the nasal cavity
- cell death [9]: induced cell death
- activity in DNA damage and repair assay (Escherichia coli): nor was it active

SMILES: Cc1cc(C)cc(N)c1 [3,5-DMA, 3,5-dimethylaniline]
- mutagenicity [2]: not mutagenic
- enhancement of DNA adduct formation by promotion of NAT activity (ct-DNA): 53%
- mutagenicity [3]: mutagenic only in cells expressing the metabolizing enzymes
- labeling of tissue DNA (tissue DNA): detectable labeling of DNA
- association with bladder cancer risk (bladder cancer [4]): independently associated with risk for development of bladder cancer
- cytotoxicity [5]: cytotoxic
- influence of NER status on cytotoxicity [5]: enhanced by NER deficiency
- contribution of aryl sulfotransferase relative to NAT2 [8]: more effective in potentiating cytotoxicity but not mutagenicity
- potency in inducing both responses (cytotoxicity and mutagenicity), influence of NER status [8]: greatly enhanced in the NER-deficient cells
- cytotoxicity [8]: cytotoxic
- cell death [9]: induced cell death

SMILES: Nc1ccc(-c2ccccc2)cc1 [4-aminobiphenyl, reference compound]
- hepatic DNA adducts (hepatic DNA): ~500 adducts per 10^8 normal bases

SMILES: Cc1ccc(N)c(C)c1 [2,4-dimethylaniline]
- hepatic DNA adducts (hepatic DNA): < 3.2 adducts per 10^8 normal bases

SMILES: CCc1cccc(NO)c1 [N-hydoxy-3-EA]
- viability [9]: did not cause reduced viability

SMILES: N[C@@H](CCC(=O)N[C@@H](CSc1cc(O)c(SC[C@H](NC(=O)CC[C@H](N)C(=O)O)C(=O)NCC(=O)O)c(SC[C@H](NC(=O)CC[C@H](N)C(=O)O)C(=O)NCC(=O)O)c1O)C(=O)NCC(=O)O)C(=O)O [TGHQ, 2,3,5-tris-(glutathion-S-yl)hydroquinone]
- effect on TRE and NF-kappaB-binding activity [10]: modulates

- DNA binding of 3-EA compared with the other two alkylanilines (Calf thymus DNA): nearly identical to ∼6-fold less
SMILES: CCc1cccc(N)c1 [3-EA, 3-ethylaniline]
- decrease of DNA adduct level by promotion of NAT activity (ct-DNA): 28%
- labeling of tissue DNA (tissue DNA): detectable labeling of DNA
- association with bladder cancer risk (bladder cancer [4]): independently associated with risk for development of bladder cancer
- N-hydroxylation rate compared with 3,5-DMA or 2,6-DMA [11]: several times greater
- viability [9]: did not cause reduced viability

SMILES: Cc1cc(C)cc(NO)c1 [N-hydroxy-3,5-DMA]
- HPRT mutagenicity [12]: mutagenic

SMILES: Cc1ccccc1N [o-toluidine]
- tumour induction (mice): increased incidence of haemangiomas and haemangiosarcomas and hepatocellular carcinomas or adenomas
- tumour induction (rats): increased the incidence of tumours in multiple organs
- carcinogenicity category (humans): Group 1
- human carcinogenicity finding (bladder cancer [13]): is indeed a human bladder carcinogen
- production of an N-hydroxylamine in vivo [14]: urinary excretion of N-hydroxy-o-toluidine
